Data from ChEMBL document CHEMBL4627381, “Licochalcone A Selectively Resensitizes ABCG2-Overexpressing Multidrug-Resistant Cancer Cells to Chemotherapeutic Drugs” (J Nat Prod, 2020).

Columns and labels:
[1] = target: T1, Broad substrate specificity ATP-binding cassette transporter ABCG2 (Homo sapiens, UniProt Q9UNQ0); assay: Inhibition of ABCG2 (unknown origin)-mediated pheophorbide A efflux in H460-MX20 cells incubated for 1 hr by FACScan flow cytometry; type: cell-based
T1 sequence (Q9UNQ0 whole entry): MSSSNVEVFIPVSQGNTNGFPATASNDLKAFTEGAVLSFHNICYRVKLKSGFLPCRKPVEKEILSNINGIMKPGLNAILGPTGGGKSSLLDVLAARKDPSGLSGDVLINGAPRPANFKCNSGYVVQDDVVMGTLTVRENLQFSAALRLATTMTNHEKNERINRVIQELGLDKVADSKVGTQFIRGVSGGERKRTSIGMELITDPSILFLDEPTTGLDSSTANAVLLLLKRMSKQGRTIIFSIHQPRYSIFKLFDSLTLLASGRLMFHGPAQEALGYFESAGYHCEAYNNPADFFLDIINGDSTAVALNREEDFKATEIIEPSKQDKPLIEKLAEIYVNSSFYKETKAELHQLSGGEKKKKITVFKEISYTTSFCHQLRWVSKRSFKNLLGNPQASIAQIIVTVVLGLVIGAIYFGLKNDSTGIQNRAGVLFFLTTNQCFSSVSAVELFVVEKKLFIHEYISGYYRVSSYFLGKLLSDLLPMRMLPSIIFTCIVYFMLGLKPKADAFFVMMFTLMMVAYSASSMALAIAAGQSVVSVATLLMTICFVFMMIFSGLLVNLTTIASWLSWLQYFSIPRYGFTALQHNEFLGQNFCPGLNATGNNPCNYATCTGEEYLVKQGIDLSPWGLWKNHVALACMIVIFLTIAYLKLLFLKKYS
How it was run: (§1)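 Cells held drug-free 7 days. 3 × 10^5 cells were suspended in IMDM with 5% FCS and loaded with pheophorbide A (ex 395/em 670 nm) for 1 h, with or without LCA (20 μM for single-concentration accumulation) or Ko143 3 μM as reference. Read immediately by flow cytometry. Efflux inhibition was run over a concentration range; mean ± SD of three experiments.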

[2] = target: T1, Broad substrate specificity ATP-binding cassette transporter ABCG2; assay: Inhibition of human ABCG2-mediated pheophorbide A efflux in HEK293/R482 cells incubated for 1 hr by FACScan flow cytometry; type: cell-based; how it was run: as §1
HEK293 [3] = assay: Cytotoxicity against HEK293 cells overexpressing human ABCG2 after 72 hrs by CCK8 assay; type: ADME, cell-based; conditions: HEK293, 72 h
How it was run: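 Cells seeded at 5000/well, allowed 24 h, then exposed to a concentration series for 72 h at 37 °C in DMSO vehicle (up to 0.5% v/v). HEK293 lines were read with CCK-8 and cancer lines with MTT. IC50 was taken from fitted dose-response curves over at least three independent experiments. Lines were kept drug-free for 7 days before assay.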

[4] = target: T1, Broad substrate specificity ATP-binding cassette transporter ABCG2; assay: Reversal of ABCG2 (unknown origin)-mediated multidrug resistance in human H460-MX20 cells assessed as fold change in topotecan IC50 at 1 uM after 72 hrs by MTT assay relative to topotecan IC50; type: cell-based
How it was run: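 Cells held drug-free 7 days, seeded at 5000 per well for 24 h, then exposed 72 h to mitoxantrone or topotecan dilutions with DMSO (≤0.5%), LCA 0.5–3.0 μM, or Ko143 1.0 μM. Viability was read by MTT. IC50 came from fitted dose-response curves of three independent experiments. Fold-reversal = IC50 without modulator divided by IC50 with modulator.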

NCI-H460 = assay: Effect on topotecan-induced cytotoxicity against human H460 cells assessed as fold change in topotecan IC50 at 1 uM after 72 hrs by MTT assay relative to topotecan IC50; type: functional
How it was run: (§2)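 Parental S1 colon and H460 lung cancer cells were exposed for 72 h to a mitoxantrone or topotecan concentration series, with or without modulator at 0.5–3.0 μM, and read by MTT. Fold-reversal is IC50 without modulator divided by IC50 with modulator, taken from dose-response curves of three independent experiments.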

[5] = target: T1, Broad substrate specificity ATP-binding cassette transporter ABCG2; assay: Reversal of ABCG2 (unknown origin)-mediated multidrug resistance in human S1-M1-80 cells assessed as fold-change in topotecan IC50 at 1 uM after 72 hrs by MTT assay relative to topotecan IC50; type: cell-based; conditions: s1-m1-80, 72 h
How it was run: (§3)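 MTT readout in S1-M1-80 colon cancer cells (mitoxantrone-selected, held in 80 μM mitoxantrone, then drug-free 7 days before assay). Cells were seeded at 5000/well for 24 h, then given increasing mitoxantrone or topotecan with DMSO or non-toxic modulator for 72 h at 37 °C. IC50 came from fitted dose-response curves (at least three independent experiments). Fold-reversal = IC50 without modulator ÷ IC50 with modulator.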

S1 [6] = assay: Effect on topotecan-induced cytotoxicity against human S1 cells assessed as fold change in topotecan IC50 at 1 uM after 72 hrs by MTT assay relative to topotecan IC50; type: functional; how it was run: as §2
[7] = target: T1, Broad substrate specificity ATP-binding cassette transporter ABCG2; assay: Reversal of ABCG2 (unknown origin)-mediated multidrug resistance in human S1-M1-80 cells assessed as fold-change in mitoxantrone IC50 at 2 uM after 72 hrs by MTT assay relative to mitoxantrone IC50; type: cell-based; conditions: s1-m1-80, 72 h; how it was run: as §3
S1 [8] = assay: Effect on mitoxantrone-induced cytotoxicity against human S1 cells assessed as fold change in mitoxantrone IC50 at 2 uM after 72 hrs by MTT assay relative to mitoxantrone IC50; type: functional; how it was run: as §2
HEK293 [9] = assay: Effect on mitoxantrone-induced cytotoxicity against HEK293 cells assessed as fold change in mitoxantrone IC50 at 3 uM after 72 hrs by CCK8 assay relative to mitoxantrone IC50; type: cell-based; conditions: human, hek293, 72 h
How it was run: (§4)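 Reversal assay in parental pcDNA-HEK293 and transfected HEK293 lines (ABCB1 for colchicine, ABCC1 for etoposide, ABCG2 for mitoxantrone/topotecan). Substrate drug series was given with or without nontoxic modulator (0.5, 1.0, 2.0 or 3.0 μM) for 72 h, with a CCK-8 read-out. Fold-reversal is substrate IC50 without modulator divided by IC50 with modulator. Three independent experiments.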

[10] = target: T2, Multidrug resistance-associated protein 1 (Homo sapiens, UniProt P33527); assay: Reversal of human ABCC1-mediated multidrug resistance in HEK293/MRP1 cells assessed as fold-change in etoposide IC50 at 2 uM after 72 hrs by CCK8 relative to etoposide IC50; type: cell-based
How it was run: (§5)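 Cells were seeded at 5000/well for 24 h, then given colchicine, etoposide, mitoxantrone or topotecan ± non-toxic modulator (0.5–3.0 μM) for 72 h, with DMSO up to 0.5%. IC50 came from fitted curves (mean ± SD, three experiments). Fold-reversal = IC50 without modulator ÷ IC50 with modulator.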

[11] = target: T2, Multidrug resistance-associated protein 1; assay: Reversal of human ABCC1-mediated multidrug resistance in HEK293/MRP1 cells assessed as fold-change in etoposide IC50 at 0.5 uM after 72 hrs by CCK8 relative to etoposide IC50; type: cell-based; how it was run: as §5
HEK293 [12] = assay: Effect on etoposide-induced cytotoxicity against HEK293 cells assessed as fold change in etoposide IC50 at 2 uM after 72 hrs by CCK8 assay relative to etoposide IC50; type: cell-based; conditions: human, hek293, 72 h; how it was run: as §4
HEK293 [13] = assay: Effect on etoposide-induced cytotoxicity against HEK293 cells assessed as fold change in etoposide IC50 at 1 uM after 72 hrs by CCK8 assay relative to etoposide IC50; type: cell-based; conditions: human, hek293, 72 h; how it was run: as §4
[14] = target: T1, Broad substrate specificity ATP-binding cassette transporter ABCG2; assay: Reversal of human ABCG2-mediated multidrug resistance in HEK293/R482 cells assessed as potentiation of topotecan-induced cytotoxicity after 72 hrs by CCK8 assay; type: cell-based; how it was run: as §5

T2 sequence (P33527 whole entry): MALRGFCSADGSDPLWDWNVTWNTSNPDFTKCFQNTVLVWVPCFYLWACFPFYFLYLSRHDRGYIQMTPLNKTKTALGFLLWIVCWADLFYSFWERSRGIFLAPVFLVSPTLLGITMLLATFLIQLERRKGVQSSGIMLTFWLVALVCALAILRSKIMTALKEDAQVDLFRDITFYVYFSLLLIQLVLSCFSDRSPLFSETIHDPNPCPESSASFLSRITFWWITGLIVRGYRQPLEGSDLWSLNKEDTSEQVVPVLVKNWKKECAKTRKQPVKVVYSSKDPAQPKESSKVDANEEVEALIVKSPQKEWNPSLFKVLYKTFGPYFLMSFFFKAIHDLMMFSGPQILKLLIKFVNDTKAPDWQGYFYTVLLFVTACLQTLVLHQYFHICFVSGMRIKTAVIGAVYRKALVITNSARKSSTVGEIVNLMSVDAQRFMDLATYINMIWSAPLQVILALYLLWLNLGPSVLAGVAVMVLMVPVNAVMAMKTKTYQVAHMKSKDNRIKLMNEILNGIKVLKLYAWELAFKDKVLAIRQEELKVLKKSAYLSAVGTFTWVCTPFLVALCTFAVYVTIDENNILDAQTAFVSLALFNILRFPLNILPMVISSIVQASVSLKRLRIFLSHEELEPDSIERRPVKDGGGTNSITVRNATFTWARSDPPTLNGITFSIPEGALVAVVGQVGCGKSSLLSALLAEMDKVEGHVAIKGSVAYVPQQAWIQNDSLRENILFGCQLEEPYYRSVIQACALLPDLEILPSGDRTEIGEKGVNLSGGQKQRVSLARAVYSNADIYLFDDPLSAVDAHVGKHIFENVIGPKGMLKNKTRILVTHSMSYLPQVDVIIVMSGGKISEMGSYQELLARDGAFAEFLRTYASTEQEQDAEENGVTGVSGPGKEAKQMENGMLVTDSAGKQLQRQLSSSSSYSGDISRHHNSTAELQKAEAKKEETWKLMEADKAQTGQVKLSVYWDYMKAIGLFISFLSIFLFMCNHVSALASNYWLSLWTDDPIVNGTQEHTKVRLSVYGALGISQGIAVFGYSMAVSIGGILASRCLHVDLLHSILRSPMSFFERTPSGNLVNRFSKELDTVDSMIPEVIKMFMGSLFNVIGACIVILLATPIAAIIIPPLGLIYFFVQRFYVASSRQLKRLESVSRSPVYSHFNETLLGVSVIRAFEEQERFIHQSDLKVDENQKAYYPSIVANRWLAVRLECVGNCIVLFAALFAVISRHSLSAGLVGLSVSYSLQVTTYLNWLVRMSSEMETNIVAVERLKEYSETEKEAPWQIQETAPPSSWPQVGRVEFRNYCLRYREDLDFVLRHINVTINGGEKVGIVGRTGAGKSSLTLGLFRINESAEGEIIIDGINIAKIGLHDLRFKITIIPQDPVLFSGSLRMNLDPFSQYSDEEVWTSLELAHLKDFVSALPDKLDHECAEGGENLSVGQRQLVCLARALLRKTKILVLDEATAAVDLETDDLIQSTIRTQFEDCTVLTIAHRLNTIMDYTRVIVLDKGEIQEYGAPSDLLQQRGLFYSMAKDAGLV

inhibition (INH) [1]: Dose-dependent effect | inhibition (INH) [2]: Dose-dependent effect | fold change (FC) [4]: 9.2 | fold change (FC) [5]: 16.6 | fold change (FC) [10]: 1 | fold change (FC) [11]: 1.2
SMILES: C=CC(C)(C)c1cc(/C=C/C(=O)c2ccc(O)cc2)c(OC)cc1O [LICOAGROCHACONE A]
IC50 (HEK293 [3]): 10 to 50 µM | fold change (FC) (NCI-H460): 1.7 | fold change (FC) (S1 [6]): 0.8 | fold change (FC) [7]: 28 | fold change (FC) (S1 [8]): 1.1 | fold change (FC) (HEK293 [9]): 1 | fold change (FC) (HEK293 [12]): 0.7 | fold change (FC) (HEK293 [13]): 0.7 | Activity [14]: Dose-dependent effect
